We go through two compounds from ChEMBL document CHEMBL1143672, “Synthesis and pharmacology of site-specific cocaine abuse treatment agents: restricted rotation analogues of methylphenidate” (J Med Chem, 2007).

What is called IC50 is the concentration at which inhibition is half-maximal. Low readings indicate higher potency, high ones lower potency. As usually defined, the Ki is a measure of affinity in units of concentration, obtained from inhibition or displacement. Higher therefore signals a looser hold on the target. One may read the inhibition as the relative decrease from the control value, in per cent.

Assay [1] addresses T1, Sodium-dependent dopamine transporter (Rattus norvegicus, UniProt P23977). Nature of the assay: Inhibition of [3H]DA uptake at DAT in Sprague-Dawley rat striatum. The gist of the method:
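Uptake of [3H]dopamine into the S1 fraction of rat striatal homogenate; IC50 from curves fit by nonlinear regression.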

In assay [2] the target is Norepinephrine transporter (Rattus norvegicus, UniProt Q9WTR4). The experiment in a line: Displacement of [3H]nisoxetine from NET in Sprague-Dawley rat cortical tissue. Background: Loss of bound radioactivity is the signal in a displacement assay; it reports binding, not function.
Assay [3] addresses T1, Sodium-dependent dopamine transporter. The experiment in a line: Displacement of [3H]WIN-35428 from DAT in Sprague-Dawley rat striatum.
The target of assay [4] is Monoamine transporters; Norepinephrine & serotonin (Rattus norvegicus) (UniProt P31652+Q9WTR4). The experiment in a line: Selectivity for rat NET over rat 5HTT. Type of assay: protein assay.
Assay [5] addresses Sodium-dependent serotonin transporter (Rattus norvegicus, UniProt P31652). Nature of the assay: Displacement of [3H]citalopram from 5HTT in Sprague-Dawley rat cerebrum. The gist of the method:
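Rat cortical P2 fraction in 25 mM sodium phosphate, pH 7.7 at 0 °C; 2 nM [3H]citalopram, 3 h at 0 °C; filtration. Nonspecific binding with 1 µM clomipramine. Compounds in water, dilute DMSO or methanol (≤0.3% solvent). Data corrected for filter binding; IC50 by nonlinear regression, Ki by Cheng-Prusoff.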

For assay [6], the target named is Monoamine transporters; Norepininephrine & dopamine (Rattus norvegicus) (UniProt P23977+Q9WTR4). Nature of the assay: Selectivity for rat DAT over rat NET. Type of assay: protein assay.
Assay [7] has as its target Monoamine transporters; serotonin & dopamine (Rattus norvegicus) (UniProt P31652+P23977). The experiment in a line: Selectivity for rat DAT over rat 5HTT. Type of assay: protein assay.
The target in assay [8] is Norepinephrine transporter (Rattus norvegicus) (UniProt Q9WTR4). The experiment in a line: Displacement of [3H]nisoxetine from NET in Sprague-Dawley rat cortical tissue at 5 uM.
Assay [9] concerns the target Sodium-dependent serotonin transporter (Rattus norvegicus) (UniProt P31652). The experiment in a line: Displacement of [3H]citalopram from 5HTT in Sprague-Dawley rat cerebrum at 10 uM.
Assay [10] addresses Norepinephrine transporter (Rattus norvegicus) (UniProt Q9WTR4). The experiment in a line: Displacement of [3H]nisoxetine from NET in Sprague-Dawley rat cortical tissue at 10 uM.

Where only a bound is given, the exact number is not on record here.

T1 sequence (P23977 whole entry): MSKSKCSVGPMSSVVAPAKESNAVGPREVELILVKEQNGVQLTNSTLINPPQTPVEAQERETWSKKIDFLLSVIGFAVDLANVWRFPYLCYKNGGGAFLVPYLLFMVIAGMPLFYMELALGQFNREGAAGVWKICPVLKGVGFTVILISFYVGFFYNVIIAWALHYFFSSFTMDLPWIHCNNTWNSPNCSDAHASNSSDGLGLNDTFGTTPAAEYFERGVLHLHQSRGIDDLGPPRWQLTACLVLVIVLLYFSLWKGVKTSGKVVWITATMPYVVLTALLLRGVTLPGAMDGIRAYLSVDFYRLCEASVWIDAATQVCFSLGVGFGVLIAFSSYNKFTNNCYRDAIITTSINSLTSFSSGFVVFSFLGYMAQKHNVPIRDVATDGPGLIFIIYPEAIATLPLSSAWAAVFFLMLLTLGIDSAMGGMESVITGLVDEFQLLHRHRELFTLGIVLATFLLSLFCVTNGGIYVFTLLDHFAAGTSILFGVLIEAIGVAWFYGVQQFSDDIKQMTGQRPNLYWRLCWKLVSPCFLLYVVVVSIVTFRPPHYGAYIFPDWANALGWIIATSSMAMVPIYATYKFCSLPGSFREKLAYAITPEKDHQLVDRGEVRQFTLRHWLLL
Chain of Norepinephrine transporter (Rattus norvegicus) (Q9WTR4 as listed by the source): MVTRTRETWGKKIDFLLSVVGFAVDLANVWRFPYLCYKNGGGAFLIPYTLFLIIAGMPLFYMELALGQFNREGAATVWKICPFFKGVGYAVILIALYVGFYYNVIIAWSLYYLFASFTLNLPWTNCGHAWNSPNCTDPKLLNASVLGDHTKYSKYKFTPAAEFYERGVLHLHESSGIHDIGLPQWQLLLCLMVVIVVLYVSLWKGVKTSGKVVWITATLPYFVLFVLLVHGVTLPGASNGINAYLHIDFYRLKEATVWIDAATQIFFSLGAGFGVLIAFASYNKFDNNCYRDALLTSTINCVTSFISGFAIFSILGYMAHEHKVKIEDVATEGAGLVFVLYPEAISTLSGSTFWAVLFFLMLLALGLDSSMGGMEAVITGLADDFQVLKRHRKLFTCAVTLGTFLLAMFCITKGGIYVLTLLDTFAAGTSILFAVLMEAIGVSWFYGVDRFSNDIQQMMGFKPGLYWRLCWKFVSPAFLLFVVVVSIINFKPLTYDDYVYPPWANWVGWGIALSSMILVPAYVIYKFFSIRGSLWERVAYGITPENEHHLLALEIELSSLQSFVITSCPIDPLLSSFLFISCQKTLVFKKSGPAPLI
Chain of Monoamine transporters; serotonin & dopamine (Rattus norvegicus) (P23977 whole entry, looked up): as the sequence (P23977 whole entry) above
Chain of Monoamine transporters; serotonin & dopamine (Rattus norvegicus) (P31652 whole entry, looked up): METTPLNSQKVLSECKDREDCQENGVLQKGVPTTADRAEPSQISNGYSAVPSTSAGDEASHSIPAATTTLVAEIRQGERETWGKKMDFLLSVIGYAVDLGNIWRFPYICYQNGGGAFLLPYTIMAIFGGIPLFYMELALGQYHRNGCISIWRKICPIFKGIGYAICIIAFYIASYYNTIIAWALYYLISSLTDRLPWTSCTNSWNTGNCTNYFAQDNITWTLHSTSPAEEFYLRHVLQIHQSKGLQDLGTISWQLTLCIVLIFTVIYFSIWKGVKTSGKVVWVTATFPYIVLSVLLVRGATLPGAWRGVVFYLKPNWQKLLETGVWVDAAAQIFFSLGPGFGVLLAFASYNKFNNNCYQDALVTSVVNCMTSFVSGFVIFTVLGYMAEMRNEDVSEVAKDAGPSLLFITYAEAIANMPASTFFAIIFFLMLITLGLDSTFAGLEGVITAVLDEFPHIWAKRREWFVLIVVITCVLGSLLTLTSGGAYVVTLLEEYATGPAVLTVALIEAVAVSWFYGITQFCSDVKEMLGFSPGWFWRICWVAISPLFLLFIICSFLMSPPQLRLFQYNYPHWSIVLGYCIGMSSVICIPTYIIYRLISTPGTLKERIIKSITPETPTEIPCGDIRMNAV
Chain of Norepinephrine transporter (Q9WTR4 whole entry): as the sequence (Q9WTR4 as listed by the source) above
Chain of Sodium-dependent serotonin transporter (Rattus norvegicus) (P31652 whole entry): as the sequence (P31652 whole entry, looked up) above
Chain of Sodium-dependent serotonin transporter (P31652 whole entry): as the sequence (P31652 whole entry, looked up) above
Chain of Monoamine transporters; Norepinephrine & serotonin (Rattus norvegicus) (P31652 whole entry): as the sequence (P31652 whole entry, looked up) above
Chain of Monoamine transporters; Norepinephrine & serotonin (Rattus norvegicus) (Q9WTR4 1-597): as the sequence (Q9WTR4 as listed by the source) above

For the compound `Clc1ccccc1[C@H]1CCCN2CCCC[C@H]12` (relative stereo), in assay [1], the IC50 was determined as 1260 nM. The values for the inhibitory constant (Ki) in [2], in assay [3] and in [5] were 2750 nM, 480 nM and 1840 nM, respectively. For the same compound, the Selectivity ratio was found to be 0.67 in assay [4], 5.7 in [6] and 3.8 in assay [7]. In addition, the inhibition in [8] is 58%.

In the case of `c1ccc(CC2CCCCN2)cc1` (stereo not drawn), the half-maximal inhibitory concentration (IC50) in assay [1] was determined as 8800 nM. In assay [3], this compound gave a Ki of 6360 nM. The inhibition in assay [9] is 22%; in assay [10], 36%. Further, the Selectivity ratio in assay [7] is over 1.6.
